Results: ChEMBL document CHEMBL3739417, “Synthesis and biological evaluation of novel 4,5-disubstituted 2H-1,2,3-triazoles as cis-constrained analogues of combretastatin A-4” (2015)
Active and inactive are the calls of the source. No cut-off for these calls is given here.

Columns and labels:
[1] = Cell cycle arrest in rat 9LSF cells assessed as accumulation at G2/M phase at 50 nM after 24 hrs by propidium iodide based flow cytometry; format: functional
Outline: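 9LSF rat gliosarcoma cells were exposed to 50 nM compound for 24 h alongside untreated controls. Cells were then trypsinized, counted, rinsed in PBS and fixed in ice-cold 70% EtOH/PBS at 10⁶ cells/mL, then held at 4°C. For analysis, 10⁶ cells were pelleted, rinsed three times in PBS and resuspended in 1 mL PBS with 1 µL PI (12.5 mg/mL stock in DMSO). The G2/M fraction was read by flow cytometry.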

[2] = Inhibition of colony formation in rat 9LSF cells after 24 hrs by crystal violet staining; format: functional; details: read-out: LD50 (the source's name)
Outline: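 9LSF rat gliosarcoma cells exposed for 24 hours at 1 nM, 3 nM, 10 nM, 30 nM, 100 nM, 1 μM or 10 μM. Then trypsinized, counted, seeded in triplicate and incubated at 37°C until colonies exceeded 50 cells. Flasks with fewer than 50,000 cells got 50,000 lethally irradiated A549 feeder cells first. Colonies fixed, crystal violet-stained and counted. LD50 from four-parameter logistic fit, mean ± SEM of 3 independent experiments.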

Question: What does the source list for `COc1ccc(-c2n[nH]nc2-c2cc(OC)c(OC)c(OC)c2)cc1O`?
Answer: Activity [1]: Active; CC50 [2]: 7.5 nM
